Results from ChEMBL document CHEMBL1136953, “Design, synthesis, and evaluation of N-acyl modified sialic acids as inhibitors of adenoviruses causing epidemic keratoconjunctivitis” (J Med Chem, 2009).
Active and inactive are the calls of the source. The calls are words filed in the database; no cut-off is given here.

System: Human adenovirus D37
Test: Antiviral activity against Human adenovirus type 37 virions assessed as inhibition of viral infection in human corneal epithelial cells preincubated for 1 hr
Type: functional, organism-based
Details: Cornea, Epithelial cell
Method in brief: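 Unlabeled Ad37 virions preincubated with a dilution series of ligand, then incubated with HCE cells. Unbound virions washed off; cell-associated virions allowed to infect. Infected cells stained with rabbit polyclonal anti-Ad37 serum and FITC-conjugated swine anti-rabbit IgG, then counted as fluorescent focus units under an immunofluorescence microscope. Duplicates within one experiment; experiment repeated twice.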

**Q.** How did the Activity turn out when CC(=O)N[C@H]1[C@H]([C@@H](O)[C@@H](O)CO)O[C@@](O)(C(=O)O)C[C@@H]1O was run?
**A.** Dose-dependent effect

**Q.** Which Activity does the source give for COC(=O)N[C@H]1[C@H]([C@H](O)[C@H](O)CO)O[C@](OC)(C(=O)O)C[C@@H]1O here?
**A.** Dose-dependent effect

**Q.** For CO[C@@]1(C(=O)O)C[C@H](O)[C@@H](NC(=O)c2ccccc2)[C@H]([C@H](O)[C@H](O)CO)O1, which Activity is on record?
**A.** inactive

**Q.** With CCC(=O)N[C@H]1[C@H]([C@H](O)[C@H](O)CO)O[C@](OC)(C(=O)O)C[C@@H]1O as the compound, how does the Activity read?
**A.** Dose-dependent effect

**Q.** Which Activity does the source give for CCCC(=O)N[C@H]1[C@H]([C@H](O)[C@H](O)CO)O[C@](OC)(C(=O)O)C[C@@H]1O here?
**A.** inactive

**Q.** How did the Activity turn out when CO[C@@]1(C(=O)O)C[C@H](O)[C@@H](NC(=O)C(C)C)[C@H]([C@H](O)[C@H](O)CO)O1 was run?
**A.** inactive

System: Human adenovirus D37
Test: Inhibition of [35S]labeled Human adenovirus type 37 virions binding to human corneal epithelial cells by liquid scintillation counting
Type: functional, organism-based
Details: Cornea, Epithelial cell
Method in brief: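 ³⁵S-labeled Ad37 virions preincubated with ligand before being added to HCE cells. After incubation, unbound virions washed away and cell-associated radioactivity measured. Each run used a duplicate dilution series (2, 4, 8 and 16 mM), averaged from duplicates. Experiment repeated three times; large variation allowed only a rough activity estimate.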

**Q.** Which Activity does the source give for CC(=O)N[C@H]1[C@H]([C@@H](O)[C@@H](O)CO)O[C@@](O)(C(=O)O)C[C@@H]1O here?
**A.** Active

**Q.** With CO[C@@]1(C(=O)O)C[C@H](O)[C@@H](NC(=O)OC(C)(C)C)[C@H]([C@H](O)[C@H](O)CO)O1 as the compound, how does the Activity read?
**A.** inactive

**Q.** For O=C(CO)N[C@H]1[C@H]([C@H](O)[C@H](O)CO)O[C@](O)(C(=O)O)C[C@@H]1O, which Activity is on record?
**A.** inactive

**Q.** With CCCCC(=O)N[C@H]1[C@H]([C@H](O)[C@H](O)CO)O[C@](OC)(C(=O)O)C[C@@H]1O as the compound, how does the Activity read?
**A.** inactive

**Q.** With COC(=O)N[C@H]1[C@H]([C@H](O)[C@H](O)CO)O[C@](OC)(C(=O)O)C[C@@H]1O as the compound, how does the Activity read?
**A.** Active

**Q.** For CO[C@@]1(C(=O)O)C[C@H](O)[C@@H](NC(=O)c2ccccc2)[C@H]([C@H](O)[C@H](O)CO)O1, which Activity is on record?
**A.** Active

**Q.** CCC(=O)N[C@H]1[C@H]([C@H](O)[C@H](O)CO)O[C@](OC)(C(=O)O)C[C@@H]1O was tested. Which Activity did it give?
**A.** Active

**Q.** How did the Activity turn out when CNC(=O)N[C@H]1[C@H]([C@H](O)[C@H](O)CO)O[C@](OC)(C(=O)O)C[C@@H]1O was run?
**A.** inactive

**Q.** CCCC(=O)N[C@H]1[C@H]([C@H](O)[C@H](O)CO)O[C@](OC)(C(=O)O)C[C@@H]1O was tested. Which Activity did it give?
**A.** inactive

**Q.** CO[C@@]1(C(=O)O)C[C@H](O)[C@@H](NC(=O)C(C)C)[C@H]([C@H](O)[C@H](O)CO)O1 was tested. Which Activity did it give?
**A.** inactive
